According to ChEMBL document CHEMBL1156678, “A new class of analgesic agents toward prostacyclin receptor inhibition: synthesis, biological studies and QSAR analysis of 1-hydroxyl-2-substituted phenyl-4,4,5,5-tetramethylimidazolines” (Eur J Med Chem, 2008):

Assays:
[1] = system: Mus musculus; assay: Analgesic activity in ICR mouse assessed as pain threshold variation at 0.13 mmol/kg, ip after 30 mins by tail flick test relative to control; type: functional
In short: (§1)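 Male ICR mice (25 ± 2 g), kept on a 12/12 h light/dark cycle at 21 ± 2 °C for one day before use. Each received a single i.p. injection in 0.2 ml saline + 0.01 ml DMSO + 0.02 ml Tween-80. Vehicle-only mice served as controls. Basal tail-flick threshold was measured four times (BPT). Thresholds were then read every 30 min for 150 min. PTV = (post-dose threshold − BPT)/BPT. n = 10, x ± SD.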

[2] = system: Mus musculus; assay: Analgesic activity in ICR mouse assessed as pain threshold variation at 0.13 mmol/kg, ip after 90 mins by tail flick test relative to control; type: functional; in short: as §1
[3] = system: Mus musculus; assay: Thrombotic toxicity in ICR mouse assessed as tail bleeding time at 1.3 mmol/kg, ip after 5 mins; type: organism-based; details: in vivo
In short: (§2)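 Male ICR mice (25 ± 2 g) were kept one day on a 12/12 h light/dark cycle at 21 ± 2 °C. Each received a single i.p. dose of 1.30 mmol/kg in saline/DMSO/Tween-80 (0.2/0.01/0.02 ml), or the solvent only. The restrained mouse had 1 mm cut from the tail before dosing and at 5, 15, 30 and 60 min. Bleeding time (s) is reported as mean ± SD.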

[4] = system: Mus musculus; assay: Thrombotic toxicity in ICR mouse assessed as tail bleeding time at 1.3 mmol/kg, ip after 60 mins; type: organism-based; details: in vivo, 1 h; in short: as §2
[5] = system: Mus musculus; assay: Thrombotic toxicity in ICR mouse assessed as tail bleeding time at 1.3 mmol/kg, ip after 30 mins; type: organism-based; details: in vivo, 0.5 h; in short: as §2
[6] = Cardiovascular toxicity in rat aorta assessed as inhibition of noradrenaline-induced vasoconstriction at 5 mM relative to control; type: tissue-based; details: isolated rat aorta
In short: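 Rat aortic strips were contracted with noradrenaline, washed, stabilized for 30 min, and contracted again. At peak contraction, compound was added (final 5 × 10^-3 M) or vehicle alone. The relaxant response was recorded as percentage inhibition of the contraction.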

[7] = system: Mus musculus; assay: Thrombotic toxicity in ICR mouse assessed as tail bleeding time at 1.3 mmol/kg, ip after 15 mins; type: organism-based; details: in vivo, 0.25 h; in short: as §2
[8] = system: Mus musculus; assay: Analgesic activity in ICR mouse assessed as pain threshold variation at 0.13 mmol/kg, ip after 120 mins by tail flick test; type: functional; in short: as §1
[9] = system: Mus musculus; assay: Analgesic activity in ICR mouse assessed as pain threshold variation at 0.13 mmol/kg, ip after 150 mins by tail flick test; type: functional; in short: as §1
[10] = system: Mus musculus; assay: Analgesic activity in ICR mouse assessed as pain threshold variation at 0.13 mmol/kg, ip after 60 mins by tail flick test relative to control; type: functional; in short: as §1
[11] = system: Mus musculus; assay: Analgesic activity in ICR mouse assessed as pain threshold variation at 0.013 mmol/kg, ip after 60 mins by tail flick test relative to control; type: functional; in short: as §1
[12] = system: Mus musculus; assay: Analgesic activity in ICR mouse assessed as pain threshold variation at 0.0013 mmol/kg, ip after 90 mins by tail flick test relative to control; type: functional; in short: as §1
[13] = system: Mus musculus; assay: Analgesic activity in ICR mouse assessed as pain threshold variation at 0.013 mmol/kg, ip after 30 mins by tail flick test relative to control; type: functional; in short: as §1
[14] = system: Mus musculus; assay: Analgesic activity in ICR mouse assessed as pain threshold variation at 0.013 mmol/kg, ip after 150 mins by tail flick test relative to control; type: functional; in short: as §1
[15] = system: Mus musculus; assay: Analgesic activity in ICR mouse assessed as pain threshold variation at 0.013 mmol/kg, ip after 120 mins by tail flick test relative to control; type: functional; in short: as §1
[16] = system: Mus musculus; assay: Analgesic activity in ICR mouse assessed as pain threshold variation at 0.0013 mmol/kg, ip after 120 mins by tail flick test relative to control; type: functional; in short: as §1
[17] = system: Mus musculus; assay: Analgesic activity in ICR mouse assessed as pain threshold variation at 0.013 mmol/kg, ip after 90 mins by tail flick test relative to control; type: functional; in short: as §1
[18] = system: Mus musculus; assay: Analgesic activity in ICR mouse assessed as pain threshold variation at 0.0013 mmol/kg, ip after 30 mins by tail flick test relative to control; type: functional; in short: as §1
[19] = system: Mus musculus; assay: Analgesic activity in ICR mouse assessed as pain threshold variation at 0.0013 mmol/kg, ip after 60 mins by tail flick test relative to control; type: functional; in short: as §1
[20] = system: Mus musculus; assay: Analgesic activity in ICR mouse assessed as pain threshold variation at 0.0013 mmol/kg, ip after 150 mins by tail flick test relative to control; type: functional; in short: as §1

| Compound | Activity [1] | Activity [2] | Activity [3] | Activity [4] | Activity [5] | inhibition at 5000 µM [6] | Activity [7] | Activity [8] | Activity [9] | Activity [10] | Activity [11] | Activity [12] | Activity [13] | Activity [14] | Activity [15] | Activity [16] | Activity [17] | Activity [18] | Activity [19] | Activity [20] |
| --- | --- | --- | --- | --- | --- | --- | --- | --- | --- | --- | --- | --- | --- | --- | --- | --- | --- | --- | --- | --- |
| CC1(C)N=C(c2ccccc2O)N(O)C1(C)C | 50.76% | 68.27% | 118 s | 118 s | 119 s | 22.9% | 117 s | 73.13% | 67.3% | 49.93% |  |  |  |  |  |  |  |  |  |  |
| CC1(C)N=C(c2ccc(Cl)cc2Cl)N(O)C1(C)C | 46.97% | 44.1% | 117 s | 119 s | 119 s | 15.9% | 117 s | 46.12% | 45.99% | 46.31% |  |  |  |  |  |  |  |  |  |  |
| COc1cc(C2=NC(C)(C)C(C)(C)N2O)ccc1O | 47.57% | 60.65% | 119 s | 117 s | 119 s | 20.6% | 118 s | 52.21% | 40.56% | 61.52% |  |  |  |  |  |  |  |  |  |  |
| CC1(C)N=C(c2ccc(O)cc2)N(O)C1(C)C | 57.6% | 79.8% | 116 s | 119 s | 119 s | 13.6% | 118 s | 53.45% | 27.62% | 74.74% |  |  |  |  |  |  |  |  |  |  |
| Cc1ccc(C2=NC(C)(C)C(C)(C)N2O)cc1 | 42.06% | 48.82% | 119 s | 119 s | 117 s | 16.7% | 118 s | 39.96% | 45.41% | 55.16% |  |  |  |  |  |  |  |  |  |  |
| CC1(C)N=C(c2ccc(Br)cc2)N(O)C1(C)C | 29.02% | 75.18% | 118 s | 120 s | 118 s | 18.4% | 119 s | 75.77% | 70.19% | 89.78% | 68.89% | 34.49% | 19.33% | 47.7% | 52.98% | 31.87% | 53.75% | 11.32% | 43.9% | 26.57% |
| CC1(C)N=C(c2ccc(Cl)cc2)N(O)C1(C)C | 63.85% | 75.61% | 117 s | 119 s | 117 s | 23.8% | 119 s | 74.74% | 88.42% | 70.21% | 47.25% | 32.13% | 39.87% | 62.76% | 50% | 31.55% | 50.88% | 24.97% | 30.02% | 42.74% |
| COc1ccc(C2=NC(C)(C)C(C)(C)N2O)cc1O | 44.33% | 60.71% | 120 s | 119 s | 117 s | 35.1% | 118 s | 50.77% | 41.62% | 59.85% |  |  |  |  |  |  |  |  |  |  |
| CC1(C)N=C(c2ccccc2F)N(O)C1(C)C | 66.15% | 73.25% | 117 s | 119 s | 119 s | 22.7% | 117 s | 75.97% | 90.94% | 72.72% | 53.11% | 36.96% | 45.44% | 69.89% | 56.97% | 37.8% | 54% | 27.64% | 36.02% | 47.03% |
| CC1(C)N=C(c2ccc([N+](=O)[O-])cc2)N(O)C1(C)C | 44.15% | 36.31% | 118 s | 117 s | 117 s | 32.7% | 117 s | 35.97% | 47.81% | 38.32% |  |  |  |  |  |  |  |  |  |  |
| CC1(C)N=C(c2ccccc2)N(O)C1(C)C | 43.67% | 37.07% | 117 s | 117 s | 118 s | 22.9% | 119 s | 37.41% | 35.48% | 37.68% |  |  |  |  |  |  |  |  |  |  |
| CC1(C)N=C(c2cccc([N+](=O)[O-])c2)N(O)C1(C)C | 52.76% | 63.46% | 117 s | 117 s | 119 s | 31.8% | 118 s | 60.26% | 70.83% | 62.07% |  |  |  |  |  |  |  |  |  |  |
